Drug metabolism data for nine compounds are collected here from ChEMBL document CHEMBL4382272, “A Curcumin Degradation Product, 7-Norcyclopentadione, Formed by Aryl Migration and Loss of a Carbon from the Heptadienedione Chain” (J Nat Prod, 2018).

SMILES strings stand for the structures.

Data set [1] can be described thus: Drug metabolism in pH 7.4 buffer treated with curcumin at 50 uM by LC-MS analysis.
Data set [2] is described as follows: Drug level in PMA-stimulated mouse RAW264.7 cells treated with curcumin at 10 uM after 30 mins by LC-MS analysis. The following applies: raw264.7, 0.5 h. Format: ADME, cell-based. An outline of the steps: (§1)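 RAW264.7 cells grown in DMEM with 10% FBS, seeded at 400 000 cells/well and attached overnight. They got PMA (stimulated lines) or EtOH vehicle for 5 min, then the test compound at 10 μM for 30 min. Supernatants were extracted on HLB cartridges, eluted with MeOH, dried under N2 and redissolved in MeCN/H2O 1:1. Analysis was negative-ion ESI LC-MS/MS in SRM mode.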

Data set [3] in a line: Drug level in pH 7.4 buffer containing 50% H218O treated with curcumin at 50 uM by LC-MS analysis. Format: physicochemical. The following applies: pH 7.4, 50 µM. An outline of the steps: (§2)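 Oxygen-18 labelling in 200 μL of 20 mM NH4HCO3, pH 7.4, made with a 1:1 mix of H2O and H218O (97%). Curcumin was added at 50 μM and incubated 1 h at 37 °C. Aliquots went to negative-ion LC-MS without extraction.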

A short description of data set [4]: Drug level in mouse RAW264.7 cells treated with curcumin at 10 uM after 30 mins by LC-MS analysis. Format: ADME, cell-based. The following applies: raw264.7, 0.5 h. Summed up:
as §1

The nature of data set [5]: Drug level treated with curcumin at 50 uM by LC-MS analysis. Format: physicochemical.
Data set [6] is described as follows: Drug metabolism assessed as horseradish peroxidase-mediated oxidation by measuring demethoxy-7-Norcyclopentadione formation at 50 uM after 1 hr in presence of H2O2 by LC-MS analysis. Format: ADME. The following applies: armoracia rusticana. An outline of the steps: (§3)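 HRP/H2O2 oxidation in 1 mL of 20 mM NH4OAc, pH 8, with 50 μM curcuminoid and 2.5 × 10−6 U horseradish peroxidase. H2O2 (40 μM) started the reaction, which ran 1 h at 37 °C. An aliquot was injected directly for negative-ion LC-MS.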

Data set [7] is described as follows: Drug level in PMA-stimulated mouse RAW264.7 cells treated with 4'-O-methylcurcumin at 10 uM after 30 mins by LC-MS analysis. The following applies: raw264.7, 0.5 h. It is filed as ADME, cell-based. Summed up: as §1
A short description of data set [8]: Drug level in mouse RAW264.7 cells treated with 4'-O-methylcurcumin at 10 uM after 30 mins by LC-MS analysis. Format: ADME, cell-based. The conditions noted are these: raw264.7, 0.5 h. An outline of the steps:
as §1

Data set [9] in a line: Drug level treated with demethoxy curcumin assessed as horseradish peroxidase-mediated oxidation at 50 uM after 1 hr in presence of H2O2 by LC-MS analysis. Format: ADME. The following applies: armoracia rusticana. An outline of the steps:
as §3

Data set [10] can be described thus: Drug metabolism in PMA-stimulated mouse RAW264.7 cells assessed as auto-oxidation by measuring 4''-O-methyl-7-norcyclopentadione formation at 10 uM after 30 mins by LC-MS analysis. It is filed as ADME, cell-based. The following applies: raw264.7, 0.5 h. Summed up:
as §1

A short description of data set [11]: Drug metabolism assessed as horseradish peroxidase-mediated oxidation by measuring deuterated-demethoxy-7-Norcyclopentadione formation at 50 uM after 1 hr in presence of H2O2 by LC-MS analysis. It is filed as ADME. The following applies: armoracia rusticana. Summed up: as §3
Data set [12] in a line: Drug metabolism in pH 7.4 buffer containing 50% H218O assessed as auto-oxidation by measuring 7-Norcyclopentadione formation at 50 uM by LC-MS analysis. Summed up:
as §2

The nature of data set [13]: Drug metabolism assessed as auto-oxidation by measuring 7-Norcyclopentadione formation at 50 uM by LC-MS analysis.
Data set [14] is described as follows: Drug metabolism in PMA-stimulated mouse RAW264.7 cells assessed as auto-oxidation by measuring 7-Norcyclopentadione formation at 10 uM after 30 mins by LC-MS analysis. The following applies: raw264.7, 0.5 h. Format: ADME, cell-based. Summed up:
as §1

The nature of data set [15]: Drug metabolism in pH 7.4 buffer assessed as auto-oxidation by measuring 7-Norcyclopentadione formation at 50 uM by LC-MS analysis.
Data set [16] in a line: Drug metabolism assessed as horseradish peroxidase-mediated oxidation by measuring bisdemethoxy-7-Norcyclopentadione formation at 50 uM after 1 hr in presence of H2O2 by LC-MS analysis. Format: ADME. The conditions noted are these: armoracia rusticana. Summed up: as §3
The nature of data set [17]: Drug level treated with deuterated-demethoxy curcumin assessed as horseradish peroxidase-mediated oxidation at 50 uM after 1 hr in presence of H2O2 by LC-MS analysis. Format: ADME. The conditions noted are these: armoracia rusticana. Summed up: as §3

With `COc1cc(C(O)C2C(=O)C=C(O)C2c2ccc(O)c(OC)c2)ccc1O` (configuration not stated), the Drug metabolism entry in [1] is “Metabolite detected”; in [2], “Metabolite_Detected”; in data set [3], “Metabolite_Detected”; in data set [4], “Metabolite_Detected”; in data set [5], “Metabolite_Detected”.
For the compound `COc1cc(/C=C/C(=O)CC(=O)/C=C/c2ccc(O)cc2)ccc1O`, the Drug metabolism result in data set [6] is on record as “Metabolite_Detected”.
In the case of `COc1cc(C2C(O)=CC(=O)C2C(O)c2ccc(OC)c(OC)c2)ccc1O` (configuration not stated), the Drug metabolism entry in data set [7] and in [8] was “Metabolite_Detected” in each case.
With `COc1cc(C2C(O)=CC(=O)C2C(O)c2ccc(O)cc2)ccc1O` (configuration not stated), the Drug metabolism entry in [9] is “Metabolite_Detected”.
`COc1cc(/C=C/C(=O)/C=C(O)/C=C/c2ccc(OC)c(OC)c2)ccc1O`: the Drug metabolism result in [10] was “Metabolite_Detected”.
`[2H]c1c([2H])c(/C=C/C(=O)CC(=O)/C=C/c2ccc(O)c(OC)c2)c([2H])c([2H])c1O`: in data set [11], the Drug metabolism result is on record as “Metabolite_Detected”.
With `COc1cc(/C=C/C(=O)CC(=O)/C=C/c2ccc(O)c(OC)c2)ccc1O` [CURCUMIN], the Drug metabolism entry in data set [12] is recorded as “Metabolite detected”; in data set [13], “Metabolite detected”; in data set [14] it was “Metabolite_Detected”; in data set [15], “Metabolite detected”.
On to `O=C(/C=C/c1ccc(O)cc1)CC(=O)/C=C/c1ccc(O)cc1` [BISDEMETHOXYCURCUMIN], for which, in data set [16], the Drug metabolism entry is given as “Metabolite_Notdetected”.
Regarding `[2H]c1c([2H])c(C(O)C2C(=O)C=C(O)C2c2ccc(O)c(OC)c2)c([2H])c([2H])c1O` (configuration not stated), the Drug metabolism result in [17] was “Metabolite_Detected”.
